Experimental data taken from ChEMBL document CHEMBL1166010, “(E)-2-styrylchromones as potential anti-norovirus agents” (Bioorg Med Chem, 2010).

How the values were obtained:
[1] = Antiviral activity against MNV1 CW1 infected in mouse RAW264.7 cells assessed as inhibition of viral plaque formation after 24 hrs by neutral red staining; assay type: functional, cell-based, Murine norovirus 1; conditions: for IC50: Murine norovirus 1, CW1, RAW264.7, 24 h
In short: (§1)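 Confluent RAW 264.7 cells (plated at 5.0 × 10^5 cells/mL, 24 h, then maintenance medium with 2% FBS) infected 1 h at 37 °C with MNV-1.CW1 at 20-80 PFU/well, with compound present during infection and in first agarose overlay for 24 h. Second overlay with neutral red, further 24 h, plaques counted. Top concentration 50 µM (10 µM for some).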

rhinovirus A1B = test: Antiviral activity against HRV-1B infected in human HeLa cells assessed as inhibition of viral plaque formation; assay type: functional, organism-based, Human rhinovirus 1B; conditions: Rhinovirus A
rhinovirus B14 = test: Antiviral activity against HRV-14 infected in human HeLa cells assessed as inhibition of viral plaque formation; assay type: functional, organism-based; conditions: Rhinovirus B
[2] = Cytotoxicity against mouse RAW264.7 cells after 48 hrs by MTT assay; assay type: cell-based
[3] = Cytotoxicity against mouse RAW264.7 cells assessed as maximum non-toxic dose after 48 hrs by MTT assay; assay type: cell-based
In short: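 RAW 264.7 cells exposed 48 h to serial dilutions (top 150 µM, 100 µM for one compound) in duplicate, control 0.25% DMSO. MTT 0.5 mg/mL added for 4 h, formazan dissolved in DMSO, absorbance 550 nm. […] 3–4 independent experiments.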

[4] = Antiviral activity against MNV1 CW1 infected in mouse RAW264.7 cells assessed as inhibition of viral plaque formation at 10 uM after 24 hrs by neutral red staining; assay type: functional, Murine norovirus 1; conditions: Norwalk virus, CW1, RAW264.7, 24 h; in short: as §1
[5] = Antiviral activity against MNV1 CW1 infected in mouse RAW264.7 cells assessed as inhibition of viral plaque formation at 50 uM after 24 hrs by neutral red staining; assay type: functional, Murine norovirus 1; conditions: Norwalk virus, CW1, RAW264.7, 24 h; in short: as §1
[6] = Selectivity index, ratio of CC50 for mouse RAW264.7 cells to IC50 for MNV1 CW1 infected in mouse RAW264.7 cells; assay type: functional
[7] = Cytotoxicity against mouse RAW264.7 cells assessed as cell viability at 2.34 uM after 48 hrs by MTT assay; assay type: cell-based; conditions: read-out: Activity
[8] = (§2) Antiviral activity against MNV1 CW1 infected in mouse RAW264.7 cells assessed as inhibition of viral plaque formation treated for 48 hrs after viral infection by neutral red staining; assay type: functional, cell-based, Murine norovirus 1; conditions: Norwalk virus, CW1, RAW264.7, 48 h
In short: (§3)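 Compound added only in the agarose overlays for 48 h after 1 h MNV-1.CW1 infection of confluent RAW 264.7 cells; neutral red second overlay at 24 h, plaques counted after further 24 h. IC50 relative to DMSO-treated infected control; run alongside standard conditions.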

RAW264.7 [9] = test: as §2; assay type: functional, cell-based; conditions: Murine norovirus 1; in short: as §3
[10] = Antiviral activity against MNV1 CW1 infected in mouse RAW264.7 cells assessed as inhibition of viral plaque formation treated for 1 hr during viral infection followed by 48 hrs compound addition post infection by neutral red staining; assay type: functional, cell-based, Murine norovirus 1; conditions: Norwalk virus, CW1, RAW264.7; in short: as §1
[11] = (§4) Antiviral activity against MNV1 CW1 infected in mouse RAW264.7 cells assessed as inhibition of viral plaque formation treated for 1 hr during viral infection by neutral red staining; assay type: functional, cell-based, Murine norovirus 1; conditions: Norwalk virus, CW1, RAW264.7, 1 h
In short: (§5)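 Time-of-addition variant: RAW 264.7 cells exposed to serial compound concentrations only during the 1 h MNV-1.CW1 infection at 37 °C, then compound-free agarose overlays (neutral red second overlay, 24 h + 24 h) and plaque count. IC50 vs DMSO control; three independent experiments in duplicate.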

RAW264.7 [12] = test: as §4; assay type: functional, cell-based; conditions: Murine norovirus 1; in short: as §5
RAW264.7 [13] = test: Cytotoxicity against mouse RAW264.7 cells at 100 uM after 48 hrs by MTT assay; assay type: cell-based; conditions: raw264.7, 48 h

IC50 (rhinovirus A1B) [µM] | IC50 (rhinovirus B14) [µM] | Compound | IC50 [1] [µM] | CC50 at 48 h [2] [µM] | MNTC at 48 h ([3]; read-out: MNTD70) [µM] | MNTC at 48 h ([3]; read-out: MNTD90) [µM] | inhibition at 10 µM [4] [%] | inhibition at 50 µM [5] [%] | Ratio CC50/IC50 [6] | inhibition (INH) [1] [%] | viability at 48 h, 2.34 µM [7] [%] | IC50 [8] [µM] | inhibition (RAW264.7 [9]) | IC50 [10] [µM] | IC50 [11] [µM] | inhibition (RAW264.7 [12]) | Activity (RAW264.7 [13])
5.13 | 9.76 | O=c1c(O)c(/C=C/c2ccccc2)oc2ccccc12 | > 10 | 52.1 | 18.8 | 2.34 | 6.8 | – | – | – | – | – | – | – | – | – | –
– | – | O=c1cc(/C=C/c2ccccc2)oc2cccc(OCc3ccccc3)c12 | > 50 | > 150 | > 150 | 75 | – | 39.4 | – | – | – | – | – | – | – | – | –
6.19 | > 25 | O=c1cc(/C=C/c2ccccc2)oc2ccccc12 | 17.7 | > 150 | > 150 | 75 | – | – | >8.5 | – | – | – | – | – | – | – | –
1.1 | 1.6 | COc1c(/C=C/c2ccccc2)oc2ccccc2c1=O | 37.9 | > 150 | 75 | 37.5 | – | – | >4 | – | – | – | – | – | – | – | –
– | – | COc1ccc(/C=C/c2cc(=O)c3ccccc3o2)cc1 | – | – | > 100 | 50 | – | – | – | – | – | – | – | – | – | – | –
– | – | O=c1ccoc2ccccc12 [CHROMONE] | > 50 | > 150 | > 150 | 37.5 | – | – | – | 29.9 | – | – | – | – | – | – | –
– | – | C/C(=C\c1ccccc1)c1oc2ccccc2c(=O)c1O | > 10 | 46.7 | 18.8 | < 2.34 | 40.8 | – | – | – | 81 | – | – | – | – | – | –
> 6.25 | > 6.25 | Cc1ccc(/C=C/c2cc(=O)c3ccccc3o2)cc1 | 23.7 | > 150 | > 150 | > 150 | – | – | >6.3 | – | – | – | – | – | – | – | –
– | – | C/C(=C\c1ccccc1)c1cc(=O)c2ccccc2o1 | 18 | > 150 | > 150 | > 150 | – | – | >8.3 | – | – | – | – | – | – | – | –
9.29 | 6.41 | O=c1cc(/C=C/c2ccc(O)cc2)oc2ccccc12 | > 50 | > 150 | > 150 | < 2.34 | – | 21.1 | – | – | 86 | – | – | – | – | – | –
– | – | O=c1cc(/C=C/c2ccc(Cl)cc2)oc2ccccc12 | – | – | > 150 | 75 | – | – | – | – | – | – | – | – | – | – | –
– | – | O=c1cc(/C=C/c2ccccc2)oc2cccc(O)c12 | 7 | > 150 | > 150 | 4.69 | – | – | >21.6 | – | – | 8.2 | Dose-dependent effect | 6.9 | 39 | Dose-dependent effect | Non-toxic
